Experimental data pooled from the literature.
Protocols differ between the studies behind these lines.
Cell line: HT-29
Read-out: cell growth or viability

| Structure (SMILES) | method | tested at | time | inhibition [%] |
| --- | --- | --- | --- | --- |
| COc1ccc(C(=O)/C=C/c2ccc3c(c2)OCCO3)cc1S(N)(=O)=O | SRB | 10 µM | – | 67 |
| O=C1Nc2ccc(F)cc2/C1=N/NC(=O)c1cc2ccccc2[nH]1 | – | 30 µM | – | 13.9 |
| COc1ccc(C(=O)/C=C/c2c(F)cccc2Cl)cc1S(N)(=O)=O | SRB | 10 µM | – | 92 |
| COc1ccc(-c2nc(NN=C3C(=O)Nc4ccccc43)c3ccccc3n2)cc1OC | – | 30 µM | – | 38.1 |
| COc1ccc(C2=Nn3c(NN=C4C(=O)Nc5ccc(OC)cc54)nnc3SC2)cc1 | SRB | 10 µM | – | 24 |
| COc1cccc2c1C(=O)c1c(O)c3c(c(O)c1C2=O)C[C@@](O)(C(=O)CO)C[C@@H]3O[C@H]1C[C@H](N)[C@H](O)[C@H](C)O1 | SRB | 10 µg/mL | 48 h | 97.1 |
| COc1ccc(-c2nc(NN=C3C(=O)Nc4ccc(F)cc43)c3ccccc3n2)cc1OC | – | 30 µM | – | 9.6 |
| COc1ccc(C(=O)/C=C/c2cc3c(cc2Br)OCO3)cc1S(N)(=O)=O | SRB | 10 µM | – | 100 |
| COc1ccc2c(c1)/C(=N/NC(=O)c1cc3ccccc3[nH]1)C(=O)N2C | – | 30 µM | – | 90.8 |
| Cn1c(=O)c(NN=C2C(=O)Nc3ccc(Br)cc32)nc2ccccc21 | – | 30 µM | – | 49.4 |
| O=C1Nc2ccc(Cl)cc2/C1=N/NC(=O)c1cc2ccccc2[nH]1 | – | 30 µM | – | 29.4 |
| COc1cc2ncnc(NN=C3C(=O)Nc4ccc(F)cc43)c2cc1OC | – | 10 µM | – | 13.2 |
| CN1C(=O)/C(=N\NC(=O)c2cc3ccccc3[nH]2)c2cc(Cl)ccc21 | – | 30 µM | – | 92.4 |
| COc1ccc2c(c1)C(=NNc1nnc(Cc3ccccc3)c3ccccc13)C(=O)N2 | – | 30 µM | – | 9.3 |
| COc1ccccc1/C=C/C(=O)c1ccc(OC)c(S(N)(=O)=O)c1 | SRB | 10 µM | – | 81 |
| O=C1Nc2ccccc2C1=NNc1nnc(Cc2ccccc2)c2ccccc12 | – | 30 µM | – | 87.6 |
| COc1ccc(C(=O)/C=C/c2cccc3ccccc23)cc1S(N)(=O)=O | SRB | 10 µM | – | 140 |
| CN1C(=O)/C(=N\NC(=O)c2cc3ccccc3[nH]2)c2ccccc21 | – | 30 µM | – | 78.5 |
| COc1ccc(C(=O)/C=C/c2ccc(Cl)c(Cl)c2)cc1S(N)(=O)=O | SRB | 10 µM | – | 150 |
| CN1C(=O)/C(=N\NC(=O)c2cc3ccccc3[nH]2)c2cc(Br)ccc21 | – | 30 µM | – | 95.2 |
| COc1ccc(C2=Nn3c(NN=C4C(=O)Nc5ccc(Cl)cc54)nnc3SC2)cc1 | SRB | 10 µM | – | 27 |
